Data published in ChEMBL document CHEMBL2401716, “Design and stereoselective synthesis of novel isosteviol-fused pyrazolines and pyrazoles as potential anticancer agents” (Eur J Med Chem, 2013).

Key:
Assay type in all cases: functional, cell-based
SGC-7901 = test: Antiproliferative activity against human SGC7901 cells after 48 hrs by MTT assay; settings: SGC-7901, 48 h
In short: (§1)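 Cells seeded in 96-well plates and exposed to compounds for 48 h at 37 °C, 5% CO2. MTT (0.5 mg/mL) then added for 4 h. Supernatant removed, formazan dissolved in DMSO, and OD read at 570 nm. Cisplatin served as positive control.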

Raji = test: Antiproliferative activity against human Raji cells after 48 hrs by MTT assay
In short: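 Human B-lymphoma Raji line kept in RPMI-1640 with 10% FBS and 100 U/mL penicillin at 37 °C, 5% CO2, humidified. Cells were plated in 96 wells and treated with compounds for 48 h. MTT (0.5 mg/mL) was added for 4 h, then formazan was taken up in DMSO after supernatant removal and read at 570 nm. Cisplatin served as positive control.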

HeLa = test: Antiproliferative activity against human HeLa cells after 48 hrs by MTT assay; in short: as §1
A549 = test: Antiproliferative activity against human A549 cells after 48 hrs by MTT assay; settings: A549, 48 h; in short: as §1

Compound | IC50 (SGC-7901) [µM] | IC50 (Raji) [µM] | IC50 (HeLa) [µM] | IC50 (A549) [µM]
CCOC(=O)[C@]1(C)CCC[C@@]2(C)[C@@H]3CC[C@@]4(C)C[C@]3(CC[C@@H]21)[C@@H]1CN(c2ccc(C)cc2)N=C14 | 29.4 | 3.91 | 29.1 | 13.7
CCOC(=O)[C@]1(C)CCC[C@@]2(C)[C@@H]3CC[C@@]4(C)C[C@]3(CC[C@@H]21)[C@@H]1CN(c2cccc(C(F)(F)F)c2)N=C14 | > 50 | 7.21 | > 50 | > 50
CCOC(=O)[C@]1(C)CCC[C@@]2(C)[C@@H]3CC[C@@]4(C)C[C@]3(CC[C@@H]21)[C@@H]1CN(c2c(C)cccc2C)N=C14 | 16.6 | 5.63 | 28.8 | 17.6
CCOC(=O)[C@]1(C)CCC[C@@]2(C)[C@@H]3CC[C@@]4(C)C[C@]3(CC[C@@H]21)c1cnn(-c2ccccc2F)c14 | 35.6 | 4.15 | > 50 | 27
CCOC(=O)[C@]1(C)CCC[C@@]2(C)[C@@H]3CC[C@@]4(C)C[C@]3(CC[C@@H]21)c1cnn(-c2cccc(F)c2)c14 | 35.8 | 3.4 | > 50 | 19.2
CCOC(=O)[C@]1(C)CCC[C@@]2(C)[C@@H]3CC[C@@]4(C)C[C@]3(CC[C@@H]21)c1cnn(-c2ccc(F)cc2)c14 | 25.6 | 7.01 | > 50 | 22.3
CCOC(=O)[C@]1(C)CCC[C@@]2(C)[C@@H]3CC[C@@]4(C)C[C@]3(CC[C@@H]21)c1cnn(-c2cccc(Br)c2)c14 | 34.9 | 3.27 | > 50 | 26.5
CCOC(=O)[C@]1(C)CCC[C@@]2(C)[C@@H]3CC[C@@]4(C)C[C@]3(CC[C@@H]21)c1cnn(-c2ccc(Br)cc2)c14 | 29.6 | 4.78 | > 50 | 23.1
CCOC(=O)[C@]1(C)CCC[C@@]2(C)[C@@H]3CC[C@@]4(C)C[C@]3(CC[C@@H]21)c1cnn(-c2ccccc2C)c14 | 35.3 | 7.71 | 15.2 | 19
CCOC(=O)[C@]1(C)CCC[C@@]2(C)[C@@H]3CC[C@@]4(C)C[C@]3(CC[C@@H]21)c1cnn(-c2cccc(C)c2)c14 | 13.6 | 4.84 | > 50 | 12.4
CCOC(=O)[C@]1(C)CCC[C@@]2(C)[C@@H]3CC[C@@]4(C)C[C@]3(CC[C@@H]21)c1cnn(-c2cccc([N+](=O)[O-])c2)c14 | > 50 | 7.4 | > 50 | > 50
CCOC(=O)[C@]1(C)CCC[C@@]2(C)[C@@H]3CC[C@@]4(C)C[C@]3(CC[C@@H]21)c1cnn(-c2cc(F)ccc2F)c14 | > 50 | 7.11 | > 50 | > 50
CCOC(=O)[C@]1(C)CCC[C@@]2(C)[C@@H]3CC[C@@]4(C)C[C@]3(CC[C@@H]21)c1cnn(-c2cccc(Cl)c2Cl)c14 | > 50 | 5.13 | > 50 | > 50
CCOC(=O)[C@]1(C)CCC[C@@]2(C)[C@@H]3CC[C@@]4(C)C[C@]3(CC[C@@H]21)c1cnn(-c2ccc(Cl)cc2Cl)c14 | 2.71 | 1.09 | 13.5 | 3.18
CCOC(=O)[C@]1(C)CCC[C@@]2(C)[C@@H]3CC[C@@]4(C)C[C@]3(CC[C@@H]21)c1cnn(-c2c(Cl)cccc2Cl)c14 | 27.1 | 5.7 | 34.9 | 33.2
CCOC(=O)[C@]1(C)CCC[C@@]2(C)[C@@H]3CC[C@@]4(C)C[C@]3(CC[C@@H]21)c1cnn(-c2cccc(C)c2C)c14 | 19.3 | 3.26 | 37.5 | 18.2
CCOC(=O)[C@]1(C)CCC[C@@]2(C)[C@@H]3CC[C@@]4(C)C[C@]3(CC[C@@H]21)c1cnn(-c2ccc(C)cc2C)c14 | 18.7 | 6.55 | 43.3 | 16.5
CCOC(=O)[C@]1(C)CCC[C@@]2(C)[C@@H]3CC[C@@]4(C)C[C@]3(CC[C@@H]21)c1cnn(-c2c(C)cccc2C)c14 | 9.17 | 2.09 | 20.3 | 11.8
CCOC(=O)[C@]1(C)CCC[C@@]2(C)[C@@H]3CC[C@@]4(C)C[C@]3(CC[C@@H]21)c1cnn(-c2ccc(C)c(C)c2)c14 | 38.1 | 6.5 | 38.2 | 15.8
CCOC(=O)[C@]1(C)CCC[C@@]2(C)[C@@H]3CC[C@@]4(C)C[C@]3(CC[C@@H]21)[C@@H]1CN(c2ccc(F)cc2)N=C14 | > 50 | 4.51 | > 50 | > 50
CCOC(=O)[C@]1(C)CCC[C@@]2(C)[C@@H]3CC[C@@]4(C)C[C@]3(CC[C@@H]21)[C@@H]1CN(c2cccc(Cl)c2)N=C14 | > 50 | 4.57 | > 50 | > 50
C[C@@]12CC[C@@H]3[C@@](CC[C@H]4[C@@]3(C)CCC[C@@]4(C)C(=O)O)(CC1=O)C2 [ISOSTEVIOL] | > 50 | > 50 | > 50 | > 50
